Results reported in ChEMBL document CHEMBL3822431, “Hydroxychalcone inhibitors of Streptococcus mutans glucosyl transferases and biofilms as potential anticaries agents” (Bioorg Med Chem Lett, 2016).
The source made the active and inactive calls. The rule behind the calls is not given here.

Tests used:
[1] = biological target: T1, Glucosyltransferase-I (Streptococcus mutans serotype c (strain ATCC 700610 / UA159)) (UniProt P08987); experiment: Inhibition of Wild-type Streptococcus mutans UA159 glucosyltransferase B at 50 uM by zymography
T1 sequence (whole entry): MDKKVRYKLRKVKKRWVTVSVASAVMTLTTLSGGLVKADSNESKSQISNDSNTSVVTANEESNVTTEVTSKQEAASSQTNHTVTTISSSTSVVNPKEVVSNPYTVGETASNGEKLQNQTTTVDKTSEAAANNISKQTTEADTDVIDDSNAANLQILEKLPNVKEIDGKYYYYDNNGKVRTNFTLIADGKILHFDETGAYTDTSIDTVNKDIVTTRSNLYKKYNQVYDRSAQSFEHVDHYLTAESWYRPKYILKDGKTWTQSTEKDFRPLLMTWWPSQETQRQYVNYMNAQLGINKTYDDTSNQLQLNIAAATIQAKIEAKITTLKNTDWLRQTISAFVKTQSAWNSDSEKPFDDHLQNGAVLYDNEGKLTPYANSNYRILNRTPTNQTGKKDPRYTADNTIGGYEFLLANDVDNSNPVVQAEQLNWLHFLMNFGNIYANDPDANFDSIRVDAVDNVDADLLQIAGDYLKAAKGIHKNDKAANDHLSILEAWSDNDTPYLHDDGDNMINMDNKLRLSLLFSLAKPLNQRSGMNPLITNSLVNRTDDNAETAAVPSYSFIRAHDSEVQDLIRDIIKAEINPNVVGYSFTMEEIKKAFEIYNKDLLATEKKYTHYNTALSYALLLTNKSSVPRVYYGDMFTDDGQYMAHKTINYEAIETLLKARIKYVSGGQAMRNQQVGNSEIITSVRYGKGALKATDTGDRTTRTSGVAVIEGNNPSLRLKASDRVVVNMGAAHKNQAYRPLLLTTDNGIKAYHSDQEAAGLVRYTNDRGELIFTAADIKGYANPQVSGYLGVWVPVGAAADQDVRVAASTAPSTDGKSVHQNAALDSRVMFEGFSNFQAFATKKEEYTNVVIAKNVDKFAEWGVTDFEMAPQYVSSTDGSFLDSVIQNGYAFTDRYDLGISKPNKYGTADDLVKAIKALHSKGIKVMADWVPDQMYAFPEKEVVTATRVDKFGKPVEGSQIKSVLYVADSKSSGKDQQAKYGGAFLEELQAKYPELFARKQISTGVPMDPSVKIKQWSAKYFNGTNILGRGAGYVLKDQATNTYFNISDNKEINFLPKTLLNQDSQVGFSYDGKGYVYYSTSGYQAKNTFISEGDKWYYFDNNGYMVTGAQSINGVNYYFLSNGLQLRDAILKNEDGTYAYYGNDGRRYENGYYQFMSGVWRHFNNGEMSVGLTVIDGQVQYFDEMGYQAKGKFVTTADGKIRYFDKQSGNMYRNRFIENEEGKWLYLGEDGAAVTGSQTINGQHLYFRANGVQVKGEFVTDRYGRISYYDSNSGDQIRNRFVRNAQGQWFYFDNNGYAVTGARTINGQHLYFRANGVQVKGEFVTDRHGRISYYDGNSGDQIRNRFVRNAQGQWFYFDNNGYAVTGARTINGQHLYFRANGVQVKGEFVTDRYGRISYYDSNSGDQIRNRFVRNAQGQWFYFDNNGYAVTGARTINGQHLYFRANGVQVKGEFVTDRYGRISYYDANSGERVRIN
Method in brief: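 Compound (50 µM) added to overnight S. mutans UA159 wild-type cultures; Gtfs concentrated from supernatants, run on duplicate SDS-PAGE; second gel used for zymogram, glucan band intensity taken as Gtf activity.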

[2] = biological target: T2, Glucosyltransferase-S (Streptococcus mutans serotype c (strain ATCC 700610 / UA159)) (UniProt P49331); experiment: Inhibition of Wild-type Streptococcus mutans UA159 glucosyltransferase D at 50 uM by coomassie blue staining based SDS-PAGE method
T2 sequence (whole entry): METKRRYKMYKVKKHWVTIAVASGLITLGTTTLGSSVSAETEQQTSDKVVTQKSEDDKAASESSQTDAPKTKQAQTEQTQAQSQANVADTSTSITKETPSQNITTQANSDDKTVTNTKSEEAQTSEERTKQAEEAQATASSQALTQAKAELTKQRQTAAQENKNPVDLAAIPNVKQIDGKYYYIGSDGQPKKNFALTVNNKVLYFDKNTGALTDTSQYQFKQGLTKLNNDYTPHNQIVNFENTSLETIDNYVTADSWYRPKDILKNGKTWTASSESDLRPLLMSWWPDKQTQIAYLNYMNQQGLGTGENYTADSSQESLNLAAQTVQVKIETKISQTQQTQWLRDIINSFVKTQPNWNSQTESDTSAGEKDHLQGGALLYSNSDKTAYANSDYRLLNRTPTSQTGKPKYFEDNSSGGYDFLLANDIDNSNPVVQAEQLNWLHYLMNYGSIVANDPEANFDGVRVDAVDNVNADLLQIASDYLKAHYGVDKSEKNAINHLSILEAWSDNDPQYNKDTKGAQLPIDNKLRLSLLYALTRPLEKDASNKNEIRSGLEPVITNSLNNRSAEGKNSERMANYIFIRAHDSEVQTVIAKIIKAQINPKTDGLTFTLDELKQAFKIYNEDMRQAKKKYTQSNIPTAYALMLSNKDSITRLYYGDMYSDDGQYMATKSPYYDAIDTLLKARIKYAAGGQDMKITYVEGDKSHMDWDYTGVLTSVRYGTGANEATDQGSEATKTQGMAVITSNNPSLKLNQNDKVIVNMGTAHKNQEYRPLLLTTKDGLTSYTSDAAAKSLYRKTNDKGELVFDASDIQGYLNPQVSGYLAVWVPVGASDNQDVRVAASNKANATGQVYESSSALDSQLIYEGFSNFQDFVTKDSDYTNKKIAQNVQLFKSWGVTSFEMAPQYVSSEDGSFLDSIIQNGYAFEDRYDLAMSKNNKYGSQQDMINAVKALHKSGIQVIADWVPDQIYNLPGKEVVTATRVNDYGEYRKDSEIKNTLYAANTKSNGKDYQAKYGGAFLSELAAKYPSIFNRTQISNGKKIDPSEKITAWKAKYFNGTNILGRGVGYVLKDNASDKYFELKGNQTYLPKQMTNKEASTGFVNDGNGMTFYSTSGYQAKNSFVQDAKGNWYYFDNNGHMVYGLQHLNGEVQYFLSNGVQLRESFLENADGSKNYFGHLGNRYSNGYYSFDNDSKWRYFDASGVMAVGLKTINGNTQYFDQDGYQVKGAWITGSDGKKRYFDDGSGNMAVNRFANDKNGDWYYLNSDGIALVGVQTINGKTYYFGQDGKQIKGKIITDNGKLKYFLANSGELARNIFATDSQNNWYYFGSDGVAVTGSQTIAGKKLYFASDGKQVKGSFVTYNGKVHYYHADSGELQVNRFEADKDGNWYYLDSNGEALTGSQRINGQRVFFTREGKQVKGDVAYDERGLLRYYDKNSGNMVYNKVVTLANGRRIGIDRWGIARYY
Method in brief: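 Compound (50 µM) added to overnight S. mutans UA159 wild-type cultures; Gtfs collected and concentrated from supernatants, run on SDS-PAGE in duplicate; one gel Coomassie blue stained for protein levels.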

Compound	inhibition [1]	inhibition [2]
O=C(/C=C\c1ccc(O)cc1O)c1cccc(O)c1	Active	Active
O=C(/C=C/c1cc(O)c(O)cc1O)c1ccccc1O (stereo in doubt; 18c)	Active	Active
O=C(/C=C/c1ccc(O)cc1O)c1ccc(O)cc1	Active	Active
O=C(/C=C\c1ccc(O)cc1O)c1ccc(O)cc1	Active	Active
O=C(/C=C/c1ccc(O)cc1O)c1cccc(O)c1 (stereo in doubt; 9a)	Active	Active
